Source: ChEMBL document CHEMBL1157573, “BRAF inhibitors based on an imidazo[4,5]pyridin-2-one scaffold and a meta substituted middle ring” (J Med Chem, 2010)

Assays:
[1] = molecular target: T1, Serine/threonine-protein kinase B-raf (Homo sapiens, UniProt P15056, V600E); test: Inhibition of BRAF V600E mutant-mediated ERK phosphorylation in human WM266.4 cells; assay type: cell-based
[2] = molecular target: T1, Serine/threonine-protein kinase B-raf; test: Inhibition of human BRAF V600E mutant expressed in Sf9 cells
[3] = Antiproliferative activity against human WM266.4 cells after 6 days by SRB assay; assay type: functional; conditions: WM 266-4, 144 h
Outline: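 SRB cell proliferation assay on WM266.4 melanoma cells, which carry mutant BRAF. Growth inhibition is reported as GI50.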

[4] = Antiproliferative activity against human WM1361 cells after 5 days by SRB assay; conditions: WM1361, 120 h
[5] = Antiproliferative activity against human WM266.4 cells after 5 days by SRB assay; conditions: WM 266-4, 120 h

T1 sequence (P15056 2-766 V600E limits assumed): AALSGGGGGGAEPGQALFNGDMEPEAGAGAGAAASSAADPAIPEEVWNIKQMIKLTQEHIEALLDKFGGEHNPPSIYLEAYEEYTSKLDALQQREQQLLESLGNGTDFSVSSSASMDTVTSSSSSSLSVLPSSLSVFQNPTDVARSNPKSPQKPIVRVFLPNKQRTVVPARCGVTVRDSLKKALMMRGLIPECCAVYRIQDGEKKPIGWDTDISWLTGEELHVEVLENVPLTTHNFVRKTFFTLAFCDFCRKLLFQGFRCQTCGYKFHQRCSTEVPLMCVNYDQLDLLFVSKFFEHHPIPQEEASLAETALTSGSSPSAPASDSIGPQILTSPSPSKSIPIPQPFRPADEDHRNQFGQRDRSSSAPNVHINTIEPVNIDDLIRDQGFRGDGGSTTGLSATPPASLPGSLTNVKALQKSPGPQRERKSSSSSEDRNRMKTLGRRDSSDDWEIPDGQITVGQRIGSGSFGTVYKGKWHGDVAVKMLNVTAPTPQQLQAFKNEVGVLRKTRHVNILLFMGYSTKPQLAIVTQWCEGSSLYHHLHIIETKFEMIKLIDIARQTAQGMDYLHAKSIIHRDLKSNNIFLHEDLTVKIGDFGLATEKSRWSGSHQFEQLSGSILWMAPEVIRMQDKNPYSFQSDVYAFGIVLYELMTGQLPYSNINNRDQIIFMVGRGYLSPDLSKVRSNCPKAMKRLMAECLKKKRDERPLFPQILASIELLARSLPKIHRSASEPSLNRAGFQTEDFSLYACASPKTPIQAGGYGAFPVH

| IC50 [1] [µM] | IC50 [2] [µM] | Compound | GI50 [3] [µM] | GI50 [4] [µM] | GI50 [5] [µM] |
| --- | --- | --- | --- | --- | --- |
| 6.9 | 0.01 | O=C(Nc1cc(Oc2ccnc3[nH]c(=O)[nH]c23)c(F)cc1F)c1cccc(OC(F)(F)F)c1 | 4.6 |  |  |
| 11.3 | 0.033 | O=C(Nc1cc(Cl)cc(Oc2ccnc3[nH]c(=O)[nH]c23)c1)c1cccc(OC(F)(F)F)c1 | 1.9 |  |  |
| 10.7 | 0.015 | O=C(Nc1cccc(Oc2ccnc3[nH]c(=O)[nH]c23)c1)Nc1ccc(Cl)c(C(F)(F)F)c1 | 4.2 |  |  |
| 15 | 0.043 | O=C(Nc1cccc(Oc2ccnc3[nH]c(=O)[nH]c23)c1)c1cc(OC(F)(F)F)ccc1F | 1.2 |  |  |
| 5.7 | 0.023 | O=C(Nc1cccc(Oc2ccnc3[nH]c(=O)[nH]c23)c1)c1cccc(OC(F)(F)C(F)F)c1 | 0.841 |  |  |
| 6.7 | 0.015 | O=C(Nc1cccc(Oc2ccnc3[nH]c(=O)[nH]c23)c1)c1cccc(OC(F)(F)F)c1F | 0.57 |  |  |
| 7.56 | 0.014 | O=C(Nc1cccc(Oc2ccnc3[nH]c(=O)[nH]c23)c1)c1cccc(OC(F)(F)F)c1 | 1 |  |  |
| 15.4 | 0.047 | O=C(Nc1cccc(Oc2ccnc3[nH]c(=O)[nH]c23)c1)c1cccc(N2CCCCC2)c1 | 9.6 |  |  |
| 3.5 | 0.017 | CC(C)(C)c1cccc(C(=O)Nc2cccc(Oc3ccnc4[nH]c(=O)[nH]c34)c2)c1 | 1.83 |  |  |
| 16 | 0.033 | O=C(Nc1cc(F)cc(Oc2ccnc3[nH]c(=O)[nH]c23)c1)c1cccc(OC(F)(F)F)c1 | 2.4 |  |  |
| 12.2 | 0.026 | O=C(Nc1cccc(Oc2ccnc3[nH]c(=O)[nH]c23)c1)Nc1cc(C(F)(F)F)ccc1F | 1.6 |  |  |
| 6.48 | 0.005 | O=C(Nc1cccc(Oc2ccnc3[nH]c(=O)[nH]c23)c1)c1cccc(SC(F)(F)F)c1 | 5.1 |  |  |
|  |  | CNC(=O)c1cc(Oc2ccc(NC(=O)Nc3ccc(Cl)c(C(F)(F)F)c3)cc2)ccn1 [SORAFENIB] |  | 4.34 | 4.93 |
